{
  "source": "ChEMBL document CHEMBL4837261",
  "about": "“Optimization of TopoIV Potency, ADMET Properties, and hERG Inhibition of 5-Amino-1,3-dioxane-Linked Novel Bacterial Topoisomerase Inhibitors: Identification of a Lead with In Vivo Efficacy against MRSA” (J Med Chem, 2021)",
  "key": {"Staphylococcus aureus [1]": {"tested_on": "Staphylococcus aureus", "assay": "Antibacterial activity against Staphylococcus aureus ATCC 29213 by CLSI method", "format": "functional"}, "Staphylococcus aureus [2]": {"tested_on": "Staphylococcus aureus", "assay": "Antibacterial activity against methicillin-resistant Staphylococcus aureus USA300 by CLSI method", "format": "functional"}, "DNA gyrase": {"molecular_target": "DNA gyrase (Staphylococcus aureus, UniProt P0A0K8+P20831, D83N)", "assay": "Inhibition of Staphylococcus aureus DNA Gyrase D83N mutant assessed as reduction in supercoiling pBR322 DNA by measuring relaxation by bromophenol blue staining based TAE gel method"}, "[3]": {"assay": "Growth inhibition of human K/VP.5 cells incubated for 48 hrs by NBTI cell counting analysis", "format": "functional", "conditions": "K562, 48 h"}, "[4]": {"molecular_target": "DNA gyrase (Staphylococcus aureus) (UniProt P0A0K8+P20831)", "assay": "Inhibition of Staphylococcus aureus DNA Gyrase assessed as reduction in supercoiling pBR322 DNA by measuring induction of double strand breaks by ethidium bromide staining based agarose gel electrophoresis", "format": "protein-complex assay", "conditions": "dose 1-100 µM", "in_short": "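Gyrase-mediated cleavage of negatively supercoiled pBR322 ran for 30 min at 37 °C with compound at 0.5–200 μM. Single- and double-strand break products were quantified from gel lane fluorescence, corrected for differential emission of supercoiled versus linear DNA.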"}, "HeLa": {"tested_on": "HeLa", "assay": "Cytotoxicity against human HeLa cells", "format": "cell-based", "in_short": "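THP-1, HepG2 and HeLa cells were exposed to compound from 128 to 0.0625 μg/mL. IC50 was obtained by nonlinear regression of the inhibition curves.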"}, "[5]": {"molecular_target": "5-hydroxytryptamine receptor 2B (Homo sapiens) (UniProt P41595)", "sequence (P41595 whole entry)": "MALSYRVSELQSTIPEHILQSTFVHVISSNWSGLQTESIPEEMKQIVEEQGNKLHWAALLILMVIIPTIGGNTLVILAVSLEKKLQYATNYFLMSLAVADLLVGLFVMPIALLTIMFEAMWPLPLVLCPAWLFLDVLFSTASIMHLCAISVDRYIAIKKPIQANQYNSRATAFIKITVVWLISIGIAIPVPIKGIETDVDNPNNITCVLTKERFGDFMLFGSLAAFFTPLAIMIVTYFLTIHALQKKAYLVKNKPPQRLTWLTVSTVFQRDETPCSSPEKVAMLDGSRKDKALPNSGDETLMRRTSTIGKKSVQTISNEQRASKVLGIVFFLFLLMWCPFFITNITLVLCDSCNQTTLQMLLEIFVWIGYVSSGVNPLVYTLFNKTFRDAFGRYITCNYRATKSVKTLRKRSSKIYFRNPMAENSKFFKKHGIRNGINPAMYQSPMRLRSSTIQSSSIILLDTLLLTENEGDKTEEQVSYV", "assay": "Displacement of [3H]Lysergic acid diethylamide from human recombinant 5HT2B receptor expressed in CHO-K1 cells at 100 uM by radioligand binding assay", "format": "cell-based"}, "[6]": {"molecular_target": "Acetylcholinesterase (Homo sapiens) (UniProt P22303)", "sequence (P22303 whole entry)": "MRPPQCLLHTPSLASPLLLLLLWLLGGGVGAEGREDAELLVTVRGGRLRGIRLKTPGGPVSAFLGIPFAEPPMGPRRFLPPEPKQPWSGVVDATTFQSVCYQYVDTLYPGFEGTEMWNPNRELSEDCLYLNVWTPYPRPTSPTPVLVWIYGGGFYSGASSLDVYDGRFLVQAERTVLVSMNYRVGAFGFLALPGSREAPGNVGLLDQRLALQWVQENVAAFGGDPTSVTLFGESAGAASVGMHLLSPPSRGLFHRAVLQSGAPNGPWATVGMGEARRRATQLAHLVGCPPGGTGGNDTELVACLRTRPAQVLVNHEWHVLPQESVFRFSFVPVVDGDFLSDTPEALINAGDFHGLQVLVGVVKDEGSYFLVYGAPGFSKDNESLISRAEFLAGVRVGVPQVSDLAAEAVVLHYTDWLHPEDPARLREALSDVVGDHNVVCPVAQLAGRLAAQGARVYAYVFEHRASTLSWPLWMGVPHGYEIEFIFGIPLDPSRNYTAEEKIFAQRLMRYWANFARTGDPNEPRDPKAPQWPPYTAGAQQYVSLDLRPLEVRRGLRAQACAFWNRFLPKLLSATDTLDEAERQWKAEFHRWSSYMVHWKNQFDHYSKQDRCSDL", "assay": "Inhibition of human recombinant acetylcholinesterase receptor expressed in HEK293 cells at 100 uM by spectrophotometry", "format": "cell-based"}, "hERG (KCNH2)": {"molecular_target": "hERG (KCNH2) (Homo sapiens, UniProt Q12809)", "sequence (Q12809 whole entry)": "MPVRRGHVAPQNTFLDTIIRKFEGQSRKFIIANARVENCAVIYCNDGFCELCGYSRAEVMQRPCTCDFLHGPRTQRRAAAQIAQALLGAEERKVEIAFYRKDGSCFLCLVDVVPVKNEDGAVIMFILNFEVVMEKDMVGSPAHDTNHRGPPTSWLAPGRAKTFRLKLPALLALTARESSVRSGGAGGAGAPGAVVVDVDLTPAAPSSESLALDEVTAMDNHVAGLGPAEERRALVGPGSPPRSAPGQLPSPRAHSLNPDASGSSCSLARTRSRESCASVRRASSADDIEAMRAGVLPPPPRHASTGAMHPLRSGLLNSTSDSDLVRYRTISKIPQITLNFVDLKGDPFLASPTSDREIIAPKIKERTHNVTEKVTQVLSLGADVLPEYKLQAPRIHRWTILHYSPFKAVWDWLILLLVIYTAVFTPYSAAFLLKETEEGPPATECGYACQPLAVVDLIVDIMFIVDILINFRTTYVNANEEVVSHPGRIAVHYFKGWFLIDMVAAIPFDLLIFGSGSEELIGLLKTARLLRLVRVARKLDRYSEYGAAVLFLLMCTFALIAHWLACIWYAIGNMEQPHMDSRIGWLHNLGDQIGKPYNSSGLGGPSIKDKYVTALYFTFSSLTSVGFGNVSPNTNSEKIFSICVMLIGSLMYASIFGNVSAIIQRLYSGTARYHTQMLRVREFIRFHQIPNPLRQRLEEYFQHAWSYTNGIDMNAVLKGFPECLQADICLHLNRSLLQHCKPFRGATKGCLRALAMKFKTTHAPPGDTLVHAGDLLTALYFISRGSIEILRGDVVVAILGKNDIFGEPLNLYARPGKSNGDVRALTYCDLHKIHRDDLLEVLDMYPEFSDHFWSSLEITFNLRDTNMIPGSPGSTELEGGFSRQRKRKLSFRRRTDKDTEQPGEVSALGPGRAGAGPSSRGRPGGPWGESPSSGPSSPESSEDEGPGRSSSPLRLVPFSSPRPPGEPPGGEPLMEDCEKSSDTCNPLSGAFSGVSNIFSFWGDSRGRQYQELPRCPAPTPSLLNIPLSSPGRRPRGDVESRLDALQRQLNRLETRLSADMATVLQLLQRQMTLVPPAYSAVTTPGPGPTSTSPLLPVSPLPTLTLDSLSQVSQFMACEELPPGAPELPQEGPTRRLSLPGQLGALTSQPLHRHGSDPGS", "assay": "Inhibition of recombinant human ERG expressed in CHO-K1 cells at 100 uM at -80 mV holding potential tail current by automated Qpatch clamp assay relative to control", "format": "ADME, cell-based", "conditions": "CHO-K1 cells expressing recombinant human ERG"}, "Kv4.3 (KCND3)": {"molecular_target": "Kv4.3 (KCND3) (Homo sapiens, UniProt Q9UK17)", "sequence (Q9UK17 whole entry)": "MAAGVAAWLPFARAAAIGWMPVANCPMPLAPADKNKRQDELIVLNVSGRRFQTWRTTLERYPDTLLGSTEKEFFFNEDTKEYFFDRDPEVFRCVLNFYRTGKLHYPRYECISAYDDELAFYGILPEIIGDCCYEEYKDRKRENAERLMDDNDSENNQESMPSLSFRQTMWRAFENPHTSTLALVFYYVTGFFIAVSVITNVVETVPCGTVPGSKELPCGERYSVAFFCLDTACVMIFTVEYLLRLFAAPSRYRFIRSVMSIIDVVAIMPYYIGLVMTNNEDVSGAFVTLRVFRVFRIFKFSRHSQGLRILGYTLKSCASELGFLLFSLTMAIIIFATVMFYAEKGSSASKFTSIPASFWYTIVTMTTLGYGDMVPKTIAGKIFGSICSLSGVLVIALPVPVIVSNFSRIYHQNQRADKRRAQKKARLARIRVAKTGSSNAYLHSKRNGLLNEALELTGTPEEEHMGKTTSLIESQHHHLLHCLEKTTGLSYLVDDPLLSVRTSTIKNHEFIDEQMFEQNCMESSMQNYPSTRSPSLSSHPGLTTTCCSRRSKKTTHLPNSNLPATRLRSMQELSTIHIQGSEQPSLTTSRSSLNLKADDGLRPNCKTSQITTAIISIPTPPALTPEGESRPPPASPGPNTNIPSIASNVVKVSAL", "assay": "Inhibition of recombinant human Kv4.3 expressed in human HEK293 cells at 100 uM measured at end current by automated Qpatch clamp assay relative to control", "format": "ADME, cell-based", "conditions": "HEK293 cells expressing recombinant human Kv4.3"}, "Nav1.5": {"molecular_target": "Nav1.5 (Homo sapiens, UniProt Q14524)", "assay": "Inhibition of recombinant human Nav1.5 expressed in human HEK293 cells at 100 uM measured at peak current by automated Qpatch clamp assay relative to control", "format": "ADME, cell-based", "conditions": "HEK293 cells expressing recombinant human Nav1.5"}, "Nav1.5 (late current)": {"molecular_target": "Nav1.5 (late current) (Homo sapiens, UniProt Q14524)", "assay": "Inhibition of recombinant human Nav1.5 late expressed in human HEK293 cells at 100 uM in presence of ATXII by automated Qpatch clamp assay relative to contro", "format": "ADME, cell-based", "conditions": "HEK293 cells expressing recombinant human Nav1.5"}, "[7]": {"assay": "Permeability of the compound from apical to basolateral side in human Caco-2 cells", "format": "ADME, cell-based", "conditions": "read-out: permeability"}, "[8]": {"assay": "Permeability of the compound from basolateral to apical side in human Caco-2 cells", "format": "ADME, cell-based", "conditions": "read-out: permeability", "in_short": "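Run at RTI International. Covers plasma protein binding (mouse, human; percent free), CACO-2 permeability and efflux, and microsomal stability (mouse and human microsomes) giving half-life.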"}, "[9]": {"assay": "Metabolic stability in CD1 mouse microsomes assessed as half life", "format": "ADME, Microsome"}, "CYP2B6": {"molecular_target": "CYP2B6 (Homo sapiens, UniProt P20813)", "sequence (P20813 whole entry)": "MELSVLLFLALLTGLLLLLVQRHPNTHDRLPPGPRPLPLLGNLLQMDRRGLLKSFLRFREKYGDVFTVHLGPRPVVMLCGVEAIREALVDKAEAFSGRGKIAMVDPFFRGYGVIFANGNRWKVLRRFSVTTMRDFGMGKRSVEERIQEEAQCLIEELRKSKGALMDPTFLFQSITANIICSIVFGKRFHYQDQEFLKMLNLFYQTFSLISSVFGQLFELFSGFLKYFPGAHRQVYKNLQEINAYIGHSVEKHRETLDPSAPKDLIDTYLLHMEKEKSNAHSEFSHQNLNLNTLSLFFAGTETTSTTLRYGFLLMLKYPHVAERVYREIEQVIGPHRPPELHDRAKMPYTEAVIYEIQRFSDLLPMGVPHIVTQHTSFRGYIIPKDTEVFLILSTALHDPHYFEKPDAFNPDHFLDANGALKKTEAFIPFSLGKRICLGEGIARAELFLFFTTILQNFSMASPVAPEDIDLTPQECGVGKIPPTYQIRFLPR", "assay": "Inhibition of CYP2B6 (unknown origin) at 10 uM relative to control", "format": "ADME"}, "CYP2C9": {"molecular_target": "CYP2C9 (Homo sapiens, UniProt P11712)", "assay": "Inhibition of CYP2C9 (unknown origin) at 10 uM relative to control", "format": "ADME"}, "CYP2D6": {"molecular_target": "CYP2D6 (Homo sapiens, UniProt P10635)", "sequence (P10635 whole entry)": "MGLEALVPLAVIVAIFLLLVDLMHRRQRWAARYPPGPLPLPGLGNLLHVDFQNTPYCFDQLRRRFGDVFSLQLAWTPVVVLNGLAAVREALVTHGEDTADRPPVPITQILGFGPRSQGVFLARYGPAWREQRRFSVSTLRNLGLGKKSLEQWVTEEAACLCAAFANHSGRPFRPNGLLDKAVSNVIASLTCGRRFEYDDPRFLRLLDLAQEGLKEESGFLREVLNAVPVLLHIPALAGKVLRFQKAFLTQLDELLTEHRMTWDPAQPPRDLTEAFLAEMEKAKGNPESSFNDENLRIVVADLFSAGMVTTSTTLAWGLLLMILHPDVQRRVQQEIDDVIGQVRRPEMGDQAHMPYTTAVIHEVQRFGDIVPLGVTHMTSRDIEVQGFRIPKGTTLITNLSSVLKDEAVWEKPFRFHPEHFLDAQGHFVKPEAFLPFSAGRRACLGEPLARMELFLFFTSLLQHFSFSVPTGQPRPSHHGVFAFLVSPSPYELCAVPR", "assay": "Inhibition of CYP2D6 (unknown origin) at 10 uM relative to control", "format": "ADME"}, "[10]": {"assay": "Clearance in ICR (CD-1) mouse at 10 mg/kg, iv measured up to 1440 mins by LC-MS/MS analysis", "format": "ADME, organism-based", "conditions": "in vivo", "in_short": "(§1)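 Male ICR (CD-1) mice, 22 ± 2 g, given the free base in DMSO/Solutol HS-15/0.9% NaCl (5/5/90, v/v/v), IV at 10 mg/kg or PO at 50 mg/kg; 24 mice per route, three per timepoint. Plasma was taken by cardiac puncture at 3–1440 min (IV) or 10–1440 min (PO), measured by LC-MS/MS, and parameters were derived by noncompartmental analysis.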"}, "[11]": {"assay": "AUClast in ICR (CD-1) mouse at 10 mg/kg, iv measured up to 1440 mins by LC-MS/MS analysis", "format": "ADME, organism-based", "parameters": "route intravenous, dose 10 mg/kg, time <=1440", "conditions": "in vivo", "in_short": "as §1"}, "[12]": {"assay": "Tmax in ICR (CD-1) mouse at 50 mg/kg, po measured up to 1440 mins by LC-MS/MS analysis", "format": "ADME, organism-based", "conditions": "in vivo", "in_short": "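Male ICR (CD-1) mice, 22 ± 2 g, given free base in DMSO/Solutol HS-15/0.9% NaCl (5/5/90) at 50 mg/kg PO or 10 mg/kg IV. Three mice per timepoint, 8 timepoints. Plasma taken by cardiac puncture at 10–1440 min (PO) or 3–1440 min (IV). Measured by LC-MS/MS, with parameters from noncompartmental analysis.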"}, "[13]": {"assay": "AUClast in ICR (CD-1) mouse at 50 mg/kg, po measured up to 1440 mins by LC-MS/MS analysis", "format": "ADME, organism-based", "parameters": "route oral, dose 50 mg/kg, time <=1440", "conditions": "in vivo", "in_short": "as §1"}, "Staphylococcus aureus [14]": {"tested_on": "Staphylococcus aureus", "assay": "Antibacterial activity against methicillin-resistant Staphylococcus aureus ATCC 33591 infected in iv dosed CD1 mouse model of septicemia assessed as mouse survival at 1 to 10 mg/kg, iv administered 0.5 to 3.5 hrs post injection measured for 7 days relative to control", "format": "functional", "conditions": "dose 1-10 mg/kg, time 7 day", "in_short": "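Female CD-1 mice (18–20 g), in groups of six, were infected IP with 1.3 × 10^8 CFU MRSA ATCC 33591 suspended in 8% hog gastric mucin (pH 7.5). Compound was given as the methanesulfonate salt in 5% DMSO/water for injection, by IV tail vein at 0.5, 1.5, 2.5 and 3.5 h post infection. Dose levels were 1, 5, 10, 25 and 50 mg/kg/dose. Survival was followed for 7 days against untreated infection controls.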"}, "Staphylococcus aureus [15]": {"tested_on": "Staphylococcus aureus", "assay": "Antibacterial activity against methicillin-resistant Staphylococcus aureus ATCC 33591 infected in iv dosed CD1 mouse model of septicemia assessed as mouse survival at 25 to 50 mg/kg, iv administered 0.5 to 3.5 hrs post injection measured for 7 days relative to control", "format": "functional", "conditions": "dose 25-50 mg/kg; time 7 day"}, "Cytochrome P450 2D6": {"molecular_target": "Cytochrome P450 2D6 (Homo sapiens, UniProt P10635)", "sequence (P10635 whole entry)": "as above", "assay": "Inhibition of CYP2D6 (unknown origin)", "format": "ADME"}, "Cytochrome P450 2C19": {"molecular_target": "Cytochrome P450 2C19 (Homo sapiens, UniProt P33261)", "sequence (P33261 whole entry)": "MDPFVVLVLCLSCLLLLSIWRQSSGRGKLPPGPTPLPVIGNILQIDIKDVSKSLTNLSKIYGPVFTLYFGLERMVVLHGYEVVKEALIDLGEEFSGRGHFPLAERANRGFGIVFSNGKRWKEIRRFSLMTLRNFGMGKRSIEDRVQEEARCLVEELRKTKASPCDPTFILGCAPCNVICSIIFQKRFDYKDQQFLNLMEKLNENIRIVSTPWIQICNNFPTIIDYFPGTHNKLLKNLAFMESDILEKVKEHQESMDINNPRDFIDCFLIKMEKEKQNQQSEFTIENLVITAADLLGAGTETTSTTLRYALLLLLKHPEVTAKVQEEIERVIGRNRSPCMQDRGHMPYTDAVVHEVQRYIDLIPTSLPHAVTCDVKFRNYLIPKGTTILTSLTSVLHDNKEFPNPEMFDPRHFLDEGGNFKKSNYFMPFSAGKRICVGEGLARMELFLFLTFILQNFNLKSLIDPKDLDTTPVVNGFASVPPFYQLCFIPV", "assay": "Inhibition of CYP2C19 (unknown origin)", "format": "ADME"}, "Cytochrome P450 2C8": {"molecular_target": "Cytochrome P450 2C8 (Homo sapiens, UniProt P10632)", "assay": "Inhibition of CYP2C8 (unknown origin)", "format": "ADME"}, "Cytochrome P450 1A2": {"molecular_target": "Cytochrome P450 1A2 (Homo sapiens, UniProt P05177)", "sequence (P05177 whole entry)": "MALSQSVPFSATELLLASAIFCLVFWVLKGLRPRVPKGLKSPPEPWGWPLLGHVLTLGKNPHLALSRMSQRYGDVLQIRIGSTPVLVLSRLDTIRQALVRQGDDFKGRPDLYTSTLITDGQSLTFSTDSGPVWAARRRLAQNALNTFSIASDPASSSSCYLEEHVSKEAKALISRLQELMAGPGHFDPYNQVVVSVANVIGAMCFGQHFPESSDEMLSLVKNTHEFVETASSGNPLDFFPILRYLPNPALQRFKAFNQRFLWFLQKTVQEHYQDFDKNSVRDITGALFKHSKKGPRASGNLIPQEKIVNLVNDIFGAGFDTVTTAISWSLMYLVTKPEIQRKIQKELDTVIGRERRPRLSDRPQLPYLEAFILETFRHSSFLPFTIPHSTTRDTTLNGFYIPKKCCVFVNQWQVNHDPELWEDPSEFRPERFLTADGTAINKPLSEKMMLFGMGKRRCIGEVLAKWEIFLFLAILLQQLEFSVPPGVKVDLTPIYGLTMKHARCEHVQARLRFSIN", "assay": "Inhibition of CYP1A2 (unknown origin)", "format": "ADME"}},
  "data": [
    {"compound": "COc1ccc2ncc(F)c(C[C@H](O)[C@H]3OC[C@H](NCc4cc5c(nn4)OCCS5)CO3)c2n1", "values": [
      {"measurement": "MIC", "setting": "Staphylococcus aureus [1]", "value": 0.125, "unit": "µg/mL"},
      {"measurement": "MIC", "setting": "Staphylococcus aureus [2]", "value": 0.25, "unit": "µg/mL"},
      {"measurement": "IC50", "setting": "DNA gyrase", "value": 15, "unit": "µM"},
      {"measurement": "IC50", "setting": "[3]", "value": 202, "unit": "µM"},
      {"measurement": "Activity", "setting": "[4]", "value": "Dose-Dependent Effect"},
      {"measurement": "IC50", "setting": "HeLa", "value": "> 125", "unit": "µM"},
      {"measurement": "inhibition", "setting": "[5]", "value": "> 45", "unit": "%"},
      {"measurement": "inhibition", "setting": "[6]", "value": "> 45", "unit": "%"},
      {"measurement": "inhibition at 100 µM", "setting": "hERG (KCNH2)", "value": "< 25", "unit": "%"},
      {"measurement": "inhibition at 100 µM", "setting": "Kv4.3 (KCND3)", "value": "< 25", "unit": "%"},
      {"measurement": "inhibition at 100 µM", "setting": "Nav1.5", "value": "< 25", "unit": "%"},
      {"measurement": "inhibition at 100 µM", "setting": "Nav1.5 (late current)", "value": "< 25", "unit": "%"},
      {"measurement": "Papp A→B", "setting": "[7]", "value": 5.68, "unit": "×10⁻⁶ cm/s"},
      {"measurement": "Papp B→A", "setting": "[8]", "value": 81.2, "unit": "×10⁻⁶ cm/s"},
      {"measurement": "half-life", "setting": "[9]", "value": 52, "unit": "min"},
      {"measurement": "inhibition at 10 µM", "setting": "CYP2B6", "value": "> 50", "unit": "%"},
      {"measurement": "inhibition at 10 µM", "setting": "CYP2C9", "value": "> 50", "unit": "%"},
      {"measurement": "inhibition at 10 µM", "setting": "CYP2D6", "value": "> 50", "unit": "%"},
      {"measurement": "clearance", "setting": "[10]", "value": 69, "unit": "mL/min/kg"},
      {"measurement": "AUC(0-t) at 24 h", "setting": "[11]", "value": 2400, "unit": "ng·h/mL"},
      {"measurement": "Tmax", "setting": "[12]", "value": 10.2, "unit": "min"},
      {"measurement": "AUC(0-t) at 24 h", "setting": "[13]", "value": 5910, "unit": "ng·h/mL"},
      {"measurement": "Survival", "setting": "Staphylococcus aureus [14]", "value": ">50", "unit": "%"},
      {"measurement": "Survival", "setting": "Staphylococcus aureus [15]", "value": 100, "unit": "%"},
      {"measurement": "IC50", "setting": "Cytochrome P450 2D6", "value": "> 10", "unit": "µM"},
      {"measurement": "IC50", "setting": "Cytochrome P450 2C19", "value": "> 10", "unit": "µM"},
      {"measurement": "IC50", "setting": "Cytochrome P450 2C8", "value": "> 10", "unit": "µM"},
      {"measurement": "IC50", "setting": "Cytochrome P450 1A2", "value": "> 10", "unit": "µM"}
    ]}
  ]
}
